For 40 molecules, cytotoxicity results are on record in ChEMBL document CHEMBL4513216, “Probing the Open Global Health Chemical Diversity Library for Multistage-Active Starting Points for Next-Generation Antimalarials” (ACS Infect Dis, 2020).

Structures are written as SMILES.

This data set can be described thus: Toxicity liver stage against HepG2, at 10uM. The format is cell-based. Also noted: test concentration 10 uM, cell line HepG2-A16-CD81EGFP. The following applies: human, HepG2-A16-CD81EGFP cells; read-out: INHIBITION
The method, boiled down:
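Uninfected HepG2-A16-CD81EGFP cells, 3 × 10^3 per well, 1536-well, plated on prespotted compound at 10 μM final, parasite-free screening media added to match infected plates; puromycin 10 μM positive, DMSO 0.5% negative; run in parallel with 48 h PbLuc assay at 37 °C, 5% CO2; viability by CellTiter-Glo luminescence, normalized to controls.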

As to `O=C(O)c1cc(-c2cccnc2)cc(S(=O)(=O)NCc2ccccn2)c1`, the cytotoxicity at 10 µM is -49.9%.

In the case of `CN(CC(=O)N1CCc2[nH]c3ccccc3c2C1)CC1OCCO1`, the cytotoxicity at 10 µM was -1.63%.

In the case of `Cc1cnc(N2CCOC3(CCCN(C(=O)C(C)C)C3)C2)nc1` (stereo not given), the cytotoxicity at 10 µM was 10.9%.

For `CS(=O)(=O)c1ccccc1C(=O)NCC1Cc2ccccc2O1` (stereo not given), the cytotoxicity at 10 µM is -9.6%.

On to `CCn1ccnc1CN1CCN(c2cc(C)nc(C3CCCN3)c2)CC1` (stereo not given), for which the cytotoxicity at 10 µM stood at 2.19%.

Turning to `CCN1C(=O)C(c2ccccc2)CC12CCN(S(C)(=O)=O)CC2` (stereo not given), the cytotoxicity at 10 µM was determined as 3.2%.

Take `CN1CCCC1CNC(=O)CCCOc1cccc(F)c1` (stereo not given): the cytotoxicity at 10 µM is -9.54%.

With `Cc1ccc(C(=O)N(Cc2ccccc2F)C2CC2)c(=O)[nH]1`, the cytotoxicity at 10 µM is 0.846%.

In the case of `O=C(N1CCOCC(O)C1)C1(c2ccc(Cl)cc2)CCC1` (stereo not given), the cytotoxicity at 10 µM is -4.24%.

As to `COc1ccc(C(N)=O)cc1NCc1ncc(-c2cccs2)o1`, the cytotoxicity at 10 µM came to 8.2%.

As to `CC(C)n1c(C2CCCN(CC(=O)NC(N)=O)C2)nc2ccccc21` (stereo not given), the cytotoxicity at 10 µM was -7.9%.

On to `O=C(C1CC(c2cccc(F)c2)=NO1)N1CCc2ccccc21` (stereo not given), for which the cytotoxicity at 10 µM came out at 2.46%.

For `Cc1nnc([C@@H]2C[C@H]3CN(C(=O)C4CC4)C[C@H]3O2)[nH]1`, the cytotoxicity at 10 µM amounted to 19.8%.

With `O=C(Nc1cnc2n1CCCC2)C1CCCN1C1CCNCC1` (stereo not given), the cytotoxicity at 10 µM turned out to be 11.6%.

Regarding `Cc1nn(C)c(C)c1NC(=O)CN1CCOC(CN(C)C)C1` (stereo not given), the cytotoxicity at 10 µM is -8.72%.

For `CCn1cc(CN2CCC(c3[nH]ncc3S(C)(=O)=O)C2)cn1` (stereo not given), the cytotoxicity at 10 µM was -2.33%.

As for `Cc1cc(-c2nn3c(C(C)C)nnc3s2)on1`, the cytotoxicity at 10 µM worked out at 0.9%.

With `CCOc1ccc(S(=O)(=O)NCCc2ccc(N(C)C)cc2)cc1F`, the cytotoxicity at 10 µM is -3.56%.

With `CC(O)CN1CCC(CNCc2cccc(C(F)(F)F)c2)CC1` (stereo not given), the cytotoxicity at 10 µM is -15.2%.

Regarding `O=C(CCc1cccnc1)Nc1ccc(OCC2CCOCC2)cc1`, the cytotoxicity at 10 µM was -6.01%.

For the molecule `COCC(=O)N(C)Cc1nc(N(C)C)ncc1-c1ccncc1`, the cytotoxicity at 10 µM was determined as 2.42%.

Regarding `CCc1nnc2n1CCN(C(=O)c1cc3cc(C)ccc3[nH]1)C2`, the cytotoxicity at 10 µM was 0.893%.

As for `COc1ccc2cc(NC(=O)CCNc3nc(C)cc(C)n3)cnc2c1`, the cytotoxicity at 10 µM was -48.9%.

In the case of `FC(F)(F)C1CCCn2c(CNCc3ccco3)nnc21` (stereo not given), the cytotoxicity at 10 µM is -9.5%.

For the molecule `O=C(NCc1nn(-c2ccccc2)c2c1CCC2)NC1CC1`, the cytotoxicity at 10 µM was -9.14%.

For the molecule `CNC(=O)c1nc2c(s1)CCN(C(=O)c1cccnc1)CC2`, the cytotoxicity at 10 µM was 6%.

`COCC(C)NC(=O)c1cc(C)n(-c2cccc(OC)c2)c1C` (stereo not given): the cytotoxicity at 10 µM was -13.9%.

Take `Cc1nc(CN2CCCC(NCc3cccc(C(N)=O)c3)C2)no1` (stereo not given): the cytotoxicity at 10 µM was -14.5%.

For the molecule `O=S(=O)(C1CC1)N1CCO[C@H]2[C@H](OCCN3CCCC3)CC[C@@H]21`, the cytotoxicity at 10 µM is -5.63%.

With `N#Cc1ccc(CN2CCN(c3ccncc3Cl)CC2=O)cc1`, the cytotoxicity at 10 µM was 4.64%.

Consider `COC(=O)C(NC(=O)C1CC1)c1cc(F)ccc1F` (stereo not given), for which the cytotoxicity at 10 µM was -4.64%.

Regarding `O=C(Nc1cc(N2CCOCC2)ncn1)c1cnccn1`, the cytotoxicity at 10 µM is -3.45%.

On to `O=C1CC2(CCCCN2CC2CC2)CN1c1ccccc1` (stereo not given), for which the cytotoxicity at 10 µM came to 4.86%.

Take `Nc1nc(CN2CCN(c3nccs3)CC2)cs1`: the cytotoxicity at 10 µM came out at 4.79%.

As to `CC(=O)C(C)CC(=O)N(Cc1cccc(C)c1)C(C)C` (stereo not given), the cytotoxicity at 10 µM was -3.73%.

With `CS(=O)(=O)c1nnc(NC(=O)CCc2cccc(Cl)c2)[nH]1`, the cytotoxicity at 10 µM was -20.4%.

Turning to `COCC1CCN(S(=O)(=O)N2C[C@@H](C)[C@](O)(C3CC3)C2)CC1`, the cytotoxicity at 10 µM stood at 0.23%.

`COc1ccc2[nH]nc(CN3CCC(C(C)N4CCCC4)CC3)c2c1` (stereo not given): the cytotoxicity at 10 µM was -4.13%.

Take `CC(C)C(C)(C#N)NC(=O)Cn1cc(Cl)cn1` (stereo not given): the cytotoxicity at 10 µM was found to be 1.18%.

In the case of `NC(=O)c1nnn(-c2ccc(Cl)cc2)n1`, the cytotoxicity at 10 µM was determined as 8.99%.
